Data taken from ChEMBL document CHEMBL1158546, “Discovery of novel and potent leukotriene B4 receptor antagonists. Part 1” (J Med Chem, 2010).
Calls of active or inactive are those of the source. The rule behind the calls is not given here.

Tests used:
Cytochrome P450 3A4 = Cytochrome P450 3A4 (Homo sapiens, UniProt P08684); assay: Inhibition of CYP3A4 fluorescence method; format: ADME
Method in brief: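 High-throughput CYP panel covering 1A2, 2D6, 2C9, 2C19 and 3A4, using fluorogenic substrates. IC50 was determined in μM.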

Rattus norvegicus [1] = assay: Hepatotoxicity in po dosed rat assessed as increase in total bilirubin level treated for 14 days measured; format: toxicity, organism-based; details: in vivo, 336 h
Rattus norvegicus [2] = assay: Toxicity in rat assessed as aspartate aminotransferase level at 400 mg/kg, po qd treated for 14 days; format: organism-based; set-up: dose 400 mg/kg, route oral; details: in vivo, 336 h
Method in brief: (§1)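 Male Han-Wistar rats (200-230 g), n = 4 per group, were given 40 or 400 (mg/kg)/day orally for 14 days in 2% Klucel LF/0.1% Tween-80 versus vehicle. Body weight was recorded at pretreatment and on days 1, 8 and 14, and food intake weekly. Clinical chemistry was sampled on day 5 and at necropsy. Organs were formalin-fixed and H&E stained. Data are given as mean ± SD and analysed by Bartlett's test.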

[3] = molecular target: T1, Leukotriene B4 receptor 1 (Homo sapiens, UniProt Q15722); assay: Antagonist activity at FLAG-tagged human BLT1 receptor expressed in HEK293 cells assessed as inhibition of LTB4-stimulated calcium mobilization preincubated for 10 mins before LTB4 challenge; format: functional, cell-based
Rattus norvegicus [4] = assay: Hepatotoxicity in rat assessed as increase in ALT level at 40 mg/kg, po qd after 5 days; format: toxicity, organism-based; set-up: dose 40 mg/kg, route oral; details: in vivo, 120 h; method in brief: as §1
Cytochrome P450 2C19 = Cytochrome P450 2C19 (Homo sapiens, UniProt P33261); assay: Inhibition of CYP2C19 fluorescence method; format: ADME
Method in brief: (§2)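 Cytochrome P450 high-throughput panel (1A2, 2D6, 2C9, 2C19, 3A4) using fluorogenic substrates; IC50 reported.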

Rattus norvegicus [5] = assay: Hepatotoxicity in rat assessed as increase in ALT level at 400 mg/kg, po qd treated for 14 days measured after 5 days relative to control; details: in vivo, 120 h
[6] = Volume of distribution at steady state in Sprague-Dawley rat at 5 mg/kg, iv; format: ADME, organism-based; set-up: dose 5 mg/kg, route intravenous; details: in vivo, read-out: Vdss
Method in brief: (§3)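 Rat single-dose PK, n = 3, with oral dosing at 10 mg/kg and intravenous dosing at 2.5 or 5 mg/kg.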

Rattus norvegicus [7] = assay: Hepatotoxicity in rat assessed as increase in ALT level at 400 mg/kg, po qd treated after 5 days; format: toxicity, organism-based; set-up: dose 400 mg/kg, route oral; details: in vivo, 120 h; method in brief: as §1
Cytochrome P450 1A2 = molecular target: T2, Cytochrome P450 1A2 (Homo sapiens, UniProt P05177); assay: Inhibition of CYP1A2 by fluorescence method; format: ADME; method in brief: as §2
T2 sequence (P05177 whole entry): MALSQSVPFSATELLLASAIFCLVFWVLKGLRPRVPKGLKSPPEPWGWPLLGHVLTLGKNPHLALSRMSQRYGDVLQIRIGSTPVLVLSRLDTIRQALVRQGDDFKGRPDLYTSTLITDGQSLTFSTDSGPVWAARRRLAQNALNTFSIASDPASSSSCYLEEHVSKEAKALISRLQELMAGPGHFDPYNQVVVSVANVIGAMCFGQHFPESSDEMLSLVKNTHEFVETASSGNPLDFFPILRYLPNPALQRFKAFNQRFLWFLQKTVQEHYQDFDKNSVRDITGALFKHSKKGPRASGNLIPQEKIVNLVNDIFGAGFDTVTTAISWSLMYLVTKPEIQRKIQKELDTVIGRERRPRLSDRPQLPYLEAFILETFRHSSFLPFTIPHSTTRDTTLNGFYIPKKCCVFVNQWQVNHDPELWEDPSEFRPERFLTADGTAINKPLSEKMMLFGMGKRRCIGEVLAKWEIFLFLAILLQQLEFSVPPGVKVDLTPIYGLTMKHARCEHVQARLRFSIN

[8] = Half life in Sprague-Dawley rat at 10 mg/kg, po; format: ADME, organism-based; set-up: dose 10 mg/kg, route oral; details: in vivo; method in brief: as §3
Cynomolgus monkey = assay: Antiinflammatory activity against ascaris suum antigen-evoked increase in neutrophils at bronchoalveolar lavage in cynomolgus monkey at 10 mg/kg, po after 1 hr treated before LTB4 challenge; format: functional, organism-based; set-up: dose 10 mg/kg; details: Macaca fascicularis, in the assay text read “before Ascaris suum antigen challenge” for “before LTB4 challenge”
Method in brief: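 Male cynomolgus monkeys (4-10 kg) naturally hypersensitive to Ascaris suum had baseline BAL 24 h before challenge. They were dosed orally with 10 mg/kg in 15% Labrasol in PEG. One hour later, under ketamine/xylazine, they received antigen aerosol for 90 s by endotracheal tube. BAL neutrophil percentage came from 300-cell LeukoStat differentials, with hemocytometer totals. Analysis by two-way ANOVA/Bonferroni; 3-21 animals per group.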

Rattus norvegicus [9] = assay: Toxicity in rat assessed as alkaline phosphatase level at 400 mg/kg, po qd treated for 14 days; format: organism-based; set-up: dose 400 mg/kg, route oral; details: in vivo, 336 h; method in brief: as §1
[10] = Half life in Sprague-Dawley rat at 5 mg/kg, iv; format: ADME, organism-based; set-up: dose 5 mg/kg, route intravenous; details: in vivo; method in brief: as §3
Neutrophil = assay: Inhibition of LTB4-stimulated human neutrophils migration after 30 mins by using CyQuant GR fluorescent dye; format: functional, cell-based; details: Homo sapiens, Neutrophil, 0.5 h; read-out: IC50
Method in brief: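 Human blood neutrophils (95-97% pure, isolated over Lympholyte-poly) at 5 × 10^6 cells/mL were preincubated with compound (3 × 10^-12 to 1 × 10^-6 M final) for 30 min at 37 C. Migration toward 100 ng/mL LTB4 across a polycarbonate membrane ran 90 min at 37 C. Migrated cells were lysed with CyQuant GR and read at 480/520 nm. IC50 was taken from a sigmoidal fit of % inhibition.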

[11] = molecular target: T1, Leukotriene B4 receptor 1; assay: Antagonist activity at BLT1 receptor expressed in human HL60 cells assessed as inhibition of LTB4-stimulated calcium flux after 30 mins; format: functional, cell-based, HL-60; details: read-out: IC50
Method in brief: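 HL-60 cells grown in RPMI-1640 with 20% FBS were plated at 2.0 × 10^5 cells/ml with 1 μM retinoic acid. They were dye-loaded in HBSS/20 mM HEPES/5 mM probenecid (0.05% BSA in the replacement buffer) for 1 h at 37 C. Compound (5 × 10^-11 to 3 × 10^-6 M final) was added for 30 min at room temperature, then 0.5 μM LTB4. Fluorescence was read every 1.5 s for 100 s and peak increase scored as % inhibition versus DMSO control.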

Rattus norvegicus [12] = assay: Hepatotoxicity in rat assessed as increase in ALT level at 400 mg/kg, po qd treated after 15 days; format: toxicity, organism-based; set-up: dose 400 mg/kg, route oral; details: in vivo, 360 h; method in brief: as §1
[13] = Cmax in Sprague-Dawley rat at 10 mg/kg, po; format: ADME, organism-based; set-up: dose 10 mg/kg, route oral; details: in vivo; method in brief: as §3
Cytochrome P450 2C9 = Cytochrome P450 2C9 (Homo sapiens, UniProt P11712); assay: Inhibition of CYP2C9 fluorescence method; format: ADME
Rattus norvegicus [14] = assay: Toxicity in rat assessed as alkaline phosphatase level at 40 mg/kg, po qd treated for 14 days; format: organism-based; set-up: dose 40 mg/kg, route oral; details: in vivo, 336 h; method in brief: as §1
[15] = Oral bioavailability in Sprague-Dawley rat at 10 mg/kg, po; format: ADME, organism-based; details: in vivo; method in brief: as §3

T1 sequence (Q15722 whole entry): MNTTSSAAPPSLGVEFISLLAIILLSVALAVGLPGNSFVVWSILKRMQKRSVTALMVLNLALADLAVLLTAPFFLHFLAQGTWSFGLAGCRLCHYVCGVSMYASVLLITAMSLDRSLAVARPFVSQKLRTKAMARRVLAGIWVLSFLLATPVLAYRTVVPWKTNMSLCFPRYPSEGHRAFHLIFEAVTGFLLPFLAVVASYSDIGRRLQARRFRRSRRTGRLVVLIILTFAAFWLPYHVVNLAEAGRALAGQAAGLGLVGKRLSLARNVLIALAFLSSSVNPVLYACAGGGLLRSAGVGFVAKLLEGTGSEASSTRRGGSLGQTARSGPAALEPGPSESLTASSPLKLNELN
Cytochrome P450 2C9, sequence (P11712 whole entry): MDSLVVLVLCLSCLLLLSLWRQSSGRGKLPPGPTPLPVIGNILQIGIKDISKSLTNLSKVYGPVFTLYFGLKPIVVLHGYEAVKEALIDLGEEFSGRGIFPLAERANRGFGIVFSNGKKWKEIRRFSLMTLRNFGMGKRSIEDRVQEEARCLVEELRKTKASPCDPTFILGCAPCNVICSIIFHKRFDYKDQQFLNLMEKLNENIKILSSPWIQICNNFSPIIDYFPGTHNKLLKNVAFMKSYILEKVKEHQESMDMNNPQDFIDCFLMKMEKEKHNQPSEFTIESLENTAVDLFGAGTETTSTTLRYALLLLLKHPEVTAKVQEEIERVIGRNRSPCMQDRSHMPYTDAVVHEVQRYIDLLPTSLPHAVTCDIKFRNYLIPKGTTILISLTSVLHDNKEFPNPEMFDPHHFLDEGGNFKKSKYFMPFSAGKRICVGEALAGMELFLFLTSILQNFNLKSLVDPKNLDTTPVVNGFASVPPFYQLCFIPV
Cytochrome P450 3A4, sequence (P08684 whole entry): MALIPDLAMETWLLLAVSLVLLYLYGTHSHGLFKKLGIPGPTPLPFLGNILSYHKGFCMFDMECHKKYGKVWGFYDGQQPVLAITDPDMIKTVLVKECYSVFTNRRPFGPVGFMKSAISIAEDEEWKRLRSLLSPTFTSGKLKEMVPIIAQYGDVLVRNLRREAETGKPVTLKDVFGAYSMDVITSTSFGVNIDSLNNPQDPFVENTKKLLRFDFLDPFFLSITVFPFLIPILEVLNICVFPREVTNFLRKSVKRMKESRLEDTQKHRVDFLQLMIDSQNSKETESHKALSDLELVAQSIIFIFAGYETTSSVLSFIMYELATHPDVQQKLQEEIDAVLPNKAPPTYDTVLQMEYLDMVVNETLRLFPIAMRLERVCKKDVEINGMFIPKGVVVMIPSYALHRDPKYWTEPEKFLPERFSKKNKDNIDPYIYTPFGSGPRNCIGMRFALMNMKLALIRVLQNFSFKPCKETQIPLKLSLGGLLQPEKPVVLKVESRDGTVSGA
Cytochrome P450 2C19, sequence (P33261 whole entry): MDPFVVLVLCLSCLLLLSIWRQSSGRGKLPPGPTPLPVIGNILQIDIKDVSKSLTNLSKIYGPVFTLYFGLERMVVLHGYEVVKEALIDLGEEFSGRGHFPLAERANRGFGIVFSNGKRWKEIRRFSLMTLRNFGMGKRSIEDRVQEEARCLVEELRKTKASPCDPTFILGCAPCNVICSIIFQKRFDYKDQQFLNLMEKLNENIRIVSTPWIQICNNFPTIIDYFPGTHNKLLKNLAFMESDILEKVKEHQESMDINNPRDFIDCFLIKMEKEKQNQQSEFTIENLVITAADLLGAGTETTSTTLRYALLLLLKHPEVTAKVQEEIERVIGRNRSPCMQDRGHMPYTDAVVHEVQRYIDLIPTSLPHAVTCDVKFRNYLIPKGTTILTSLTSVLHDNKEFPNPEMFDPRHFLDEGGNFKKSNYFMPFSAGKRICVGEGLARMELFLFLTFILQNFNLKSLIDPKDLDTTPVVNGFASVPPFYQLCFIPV

IC50 (Cytochrome P450 3A4) | IC50 [3] | IC50 (Cytochrome P450 2C19) | Vd [6] | IC50 (Cytochrome P450 1A2) | half-life [8] | half-life [10] | IC50 (Neutrophil) | IC50 [11] | Cmax [13] | IC50 (Cytochrome P450 2C9) | SMILES | Activity (Rattus norvegicus [1]) | Activity (Rattus norvegicus [2]) | Activity (Rattus norvegicus [4]) | Activity (Rattus norvegicus [5]) | Activity (Rattus norvegicus [7]) | Activity (Cynomolgus monkey) | Activity (Rattus norvegicus [9]) | Activity (Rattus norvegicus [12]) | Activity (Rattus norvegicus [14]) | also measured
> 7500 nM | 129 nM | > 7500 nM | 0.98 L/kg | > 7500 nM | 3.1 h | 2.4 h | 3.68 nM | 1.19 nM | 2.25 µM | > 25000 nM | O=C(O)CCCOc1cccc(CCCCCCOc2cc(-c3cccc(F)c3)cc(-c3ccc4c(c3)OCO4)c2)c1CCC(=O)O | Toxic | Non-toxic | 40 IU/L | 53% | 69 IU/L | Active | Non-toxic | 121 IU/L | Non-toxic | bioavailability [15]: 88%
> 7500 nM | 114 nM | > 7500 nM | 0.22 L/kg | > 7500 nM | 2.7 h | 2.1 h | 0.1 nM | 0.44 nM | 6.21 µM | 3900 nM | O=C(O)CCCOc1cccc(CCCCCCOc2cc(-c3ccsc3)cc(-c3ccc4c(c3)OCO4)c2)c1CCC(=O)O | Toxic | Non-toxic | 40 IU/L | 29% | 58 IU/L | Active | Non-toxic | 125 IU/L | Non-toxic | bioavailability [15]: 70%
